DENV2 CPE rescue – inhibitors of DENV2 cytopathic effect; CPE inhibition, % at 9.99 µM; DENV2-infected cells, cytopathic effect rescue, plate reader; 1.7% of 350,000 active; in the data active means CPE inhibition above about 20%, passing the limit was not always enough; inconclusive means no clear call, values can overlap the other calls; tested in BHK-21 cells;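 further: 0% = median of neutral control wells and 100% = median of positive control wells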
ERAP1 inh – blocks human ERAP1 aminopeptidase activity; Q9NZ08; recombinant ERAP1, Leu-AMC fluorescence, 60 min; inhibition, % at 10.7 µM; 0.15% of 340,000 active; AID 652197;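 active means mean replicate inhibition of at least 30%, or all replicates individually reaching that 30% level; inactive means mean below 30% and not every replicate reaching it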;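 further: 0% = neutral control wells and 100% = L-leucinethiol positive control wells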
CFTR F508del cor – correctors of CFTR F508del function in bronchial epithelial cells; activity (quench increase), % at 7.58 µM; 0.36% of 350,000 active; CFBE cells, YFP halide quenching; stimulated with forskolin plus potentiator P3; % fluorescence drop versus neutral controls;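 active means mean added fluorescence quench of at least 8% versus neutral control, with both replicates also reaching 8%; inconclusive means only one of the mean or replicate conditions met; inactive means mean below 8% and not both replicates reaching 8%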;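 further: cells transiently co-express mutant CFTR-F508del with the halide-sensitive YFP; corrector assay measuring rescue of mutant channel to the surface after 24 h compound exposure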
GSIS activator – primary screen for activators of insulin secretion dependent on glucose, INS-1E cells, GLuc reporter luminescence | INS-1E GLuc reporter insulin secretion, 2-3 h | activation, % at 16.6 µM | 0.61% of 370,000 active | AID 743287;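 active means lowest replicate activation of at least 40%, so every replicate reaches that level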;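 further: 0% = median of neutral control wells and 100% = median of IBMX positive control wells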
E-selectin induc – E-selectin induction on HUVECs | HUVEC E-selectin immunofluorescence imaging; normalized: neutral wells 0, TNF-alpha wells 100 | AID 686992 | 0.37% of 260,000 active | activation, % at 7.58 µM | P16581;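 active means mean E-selectin-positive cell signal at least 10% of the positive control, reached in at least 60% of replicates, without over 20% cell loss; inconclusive means no rule given, readout overlaps actives, possibly toxicity-flagged; inactive means the rest, including those meeting only one limit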
Target sequence (P16581 whole entry, looked up): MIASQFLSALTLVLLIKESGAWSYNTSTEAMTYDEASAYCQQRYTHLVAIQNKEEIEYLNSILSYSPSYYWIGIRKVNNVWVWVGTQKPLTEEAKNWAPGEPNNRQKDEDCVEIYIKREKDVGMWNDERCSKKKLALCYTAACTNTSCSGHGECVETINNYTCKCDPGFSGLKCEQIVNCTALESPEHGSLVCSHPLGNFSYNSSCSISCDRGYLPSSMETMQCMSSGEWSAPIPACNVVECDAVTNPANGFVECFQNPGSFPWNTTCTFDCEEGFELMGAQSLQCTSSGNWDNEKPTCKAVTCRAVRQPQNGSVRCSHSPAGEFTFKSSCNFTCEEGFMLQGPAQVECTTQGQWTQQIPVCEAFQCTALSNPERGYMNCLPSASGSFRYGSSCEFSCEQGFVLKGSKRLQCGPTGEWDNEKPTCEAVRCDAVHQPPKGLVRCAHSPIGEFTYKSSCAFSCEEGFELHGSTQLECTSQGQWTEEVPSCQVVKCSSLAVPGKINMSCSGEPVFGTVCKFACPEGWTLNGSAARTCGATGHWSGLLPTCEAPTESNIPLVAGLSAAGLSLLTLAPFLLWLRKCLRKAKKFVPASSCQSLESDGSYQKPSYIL
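System: HUVEC, human umbilical vein endothelial cells; quantity: 3,000 cells/well; buffer or medium: EGM-2 medium, gelatin-coated wells; dosing: single-point compound dose; detection: immunofluorescence imaging; evaluation: % PE-positive cells; benchmarks: TNF-alpha, DMSO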
miR-122 sensor – miR-122 inhibition in Huh7 cells. Huh7 miR-122 Renilla luciferase sensor, 48 h; neutral wells = 0, positive control = 100. activation (reporter increase), % at 12.5 µM. 0.3% of 340,000 active;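 active means mean replicate activation score at least 90 and every replicate individually at or above 90; inconclusive means only one of the two criteria met; inactive means neither criterion met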;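 further: higher luciferase means less miR-122 activity so hits act as miR-122 inhibitors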
The depositor's hits bear a star; ? = inconclusive; · = no result given; [ ] = another dose, or the depositor's remark. This is a sample that favours compounds with a hit; in the whole collection about 2.6% have one here.

SMILES	DENV2 CPE rescue	ERAP1 inh	CFTR F508del cor	GSIS activator	E-selectin induc	miR-122 sensor
C[C@@H]1CN([C@H](C)CO)C(=O)Cc2cc(NS(=O)(=O)c3cccs3)ccc2O[C@H]1CN(C)Cc1ccc(-c2ccccc2)cc1	15	-1	1	-18	0	4[16.7 µM]
C[C@@H]1CN([C@@H](C)CO)C(=O)c2cc(NS(=O)(=O)c3ccc(F)cc3)ccc2O[C@@H](C)CCCCO[C@@H]1CN(C)Cc1ccncc1	-6	2	2	-14	0	16[16.7 µM]
CCCOc1ccc(C(=O)NC(=S)N2CCN(c3cc4c(cc3F)c(=O)c(C(=O)O)cn4CC)CC2)cc1	53*	-1	3	12	0	-7
C[C@@H]1CCCCO[C@H](CN(C)C(=O)Nc2ccccc2)[C@@H](C)CN([C@H](C)CO)C(=O)c2cc(NC(=O)NC3CCCCC3)ccc2O1	-1	-4	0	-20	·	9[16.7 µM]
CN(C)c1ccc2c(c1)[C@@H]1C[C@@H](CC(=O)NCc3ccc4c(c3)OCO4)O[C@H](CO)[C@@H]1O2	2	-2	0	13	0	-3[16.7 µM]
O=c1[nH]c(=S)[nH]c2c1C(c1ccc(Cl)cc1)OC(CCc1ccccc1)C2 (stereo not drawn)	101*	1	6	·	·	1
O=[N+]([O-])c1cccc(COc2ccccc2CN2CCCC2)c1	58*	-1	-2	·	0	3
COc1ccc(S(=O)(=O)N(C)C[C@@H]2OCCCC[C@H](C)Oc3ccc(NC(=O)Nc4cccc5ccccc45)cc3C(=O)N([C@H](C)CO)C[C@H]2C)cc1	2	-6	-3	6	34*	4[16.7 µM]
COc1ccc(S(=O)(=O)N(C)C[C@H]2Oc3ccc(NS(=O)(=O)c4c(C)noc4C)cc3C(=O)N([C@@H](C)CO)C[C@H]2C)cc1	14	2	1	-4	404*	3[16.7 µM]
COc1cc2c(cc1OC)/C(=C/C(=O)c1ccc(OC)c([N+](=O)[O-])c1)NCC2	4	-6	2	51*	0	·
COc1ccccc1NC(=O)N1CC(=O)N2[C@H](CO)[C@@H](c3ccc(C#CCC(C)C)cc3)[C@H]2C1	·	·	·	1	·	·
Cc1ccnc(NS(=O)(=O)c2ccc(NC(=O)CCc3ccccc3)cc2)n1	9	0	0	42*	·	·
CC1CCN(CC(O)COC2CC(C)CCC2C(C)C)CC1 (stereo not drawn)	-7	1	-1	-2	·	·
O=C(COC(=O)Cc1ccsc1)Nc1cccc(F)c1	15	1	16*	9	0	·
Cc1ccc(S(=O)(=O)Nc2ccc3c(c2)CC(=O)N([C@@H](C)CO)C[C@@H](C)[C@@H](CN(C)Cc2ccc(Cl)c(Cl)c2)O3)cc1	-4	-1	11*	-9	0	-4[16.7 µM]
Cc1ccnc(NC(=O)c2ccc(Cl)c(S(=O)(=O)N3CCCCC3)c2)c1	5	-3	-1	-15	·	·
CO[C@H]1CN(C)C(=O)c2ccc(NC(=O)C3CC3)cc2OC[C@H](C)N(C(=O)C2CCCCC2)C[C@@H]1C	·	·	·	6	·	·
CCCC#Cc1ccc([C@H]2[C@@H](CO)N3CCCCN(Cc4cccnc4)C[C@@H]23)cc1	33*	0	1	2	0	9[16.7 µM]
Cc1ccc(S(=O)(=O)N(C)C[C@@H]2OCCCC[C@@H](C)Oc3ccc(NC(=O)Nc4ccc(F)cc4)cc3C(=O)N([C@@H](C)CO)C[C@@H]2C)cc1	-3	2	-3	20	0	-11[16.7 µM]
COCC(=O)Nc1ccc2c(c1)C(=O)N(C)C[C@@H](OC)[C@@H](C)CN(C(=O)c1ccccc1F)[C@@H](C)CO2	4	2	0	-2	0	-14[16.7 µM]
CCOC(=O)C1CCN(C(=O)C2CC(=O)N(c3ccc4c(c3)OCCO4)C2)CC1 (stereo not drawn)	61*	-1	0	15	·	4
CN(C)S(=O)(=O)c1ccc(C(=O)NCC[N+]2(C)CCCCCC2)o1	5	41*	2	7	-1	1
CN(C)CC(=O)N1[C@@H](C#N)[C@H](c2ccc(C#CC3CCCC3)cc2)[C@@H]1CO	23*	3	-2	-1	0	·
COc1ccc(OC)c(/C=C/C(=O)OCC(=O)NCc2cccs2)c1	-1	4	-2	14	·	-6
O=C(C[C@@H]1CC[C@@H]2[C@H](COC[C@H](O)CN2S(=O)(=O)c2ccccc2)O1)Nc1ccc(-c2ccccc2)cc1	-11	1	-4	-6	0	-2[16.7 µM]
SMILES	DENV2 CPE rescue	ERAP1 inh	CFTR F508del cor	GSIS activator	E-selectin induc	miR-122 sensor
C[C@H]1CN([C@@H](C)CO)S(=O)(=O)c2ccc(/C=C/c3ccccc3)cc2O[C@H]1CN(C)C(=O)CN1CCOCC1	·	·	4	1	0	-5[16.7 µM]
COc1ccc(C[C@H]2CCn3cc(nn3)COC[C@@H](Cc3ccccc3)NC2=O)cc1	·	·	·	10	·	·
CCNC(=O)Nc1ccc2c(c1)C(=O)N(C)[C@@H]1CC[C@H](CC(=O)NCc3ccc(F)cc3)O[C@@H]1CO2	0	3	1	-4	0	0[16.7 µM]
C=CCN1C(=O)[C@]2(O[C@H](CCO)[C@@H]([Si](C)(C)c3ccc(OC)cc3)[C@@H]2C)c2cc(NC(=O)[C@H](C)O)ccc21	42*	-1	-1	·	·	·
CC(C)CC(=O)Nc1cccc(-c2nc3ccccc3[nH]2)c1	-4	·	1	-26	-1	158*
O=C(N/N=C1\CC2CC=CC12)c1ccccc1Cl (stereo not drawn)	-4	3	-2	13	0	-5
CC(C)=CCC[C@H](C)C[C@@H]1Cc2[nH]c(=S)[nH]c(=O)c2[C@@H](c2ccc(F)cc2)O1	-6	-1	-3	255*	1	·
CCC(=O)N1[C@@H](CO)[C@@H](c2ccc(-c3cccc(OC)c3)cc2)C12CN(C(C)=O)C2	0	-1	2	-2	0	·
CC=Cc1ccc2n(c1=O)C[C@@H]1[C@@H](CO)[C@H](C(=O)NC3CCC3)N(S(C)(=O)=O)[C@H]21 (mixture of isomers)	?	2	-2	-8	1	-2[16.7 µM]
CC=Cc1ccc2n(c1=O)C[C@@H]1[C@@H](CO)[C@H](C(=O)N3CCOCC3)[C@H]2N1CC1CCCC1 (mixture of isomers)	36*	0	·	4	1	·
CCc1c(C2(O)CCCCC2)[nH]c2c(C(=O)OC)cc(Cl)cc12	30*	-1	-3	10	0	1
C[C@@H]1CN([C@@H](C)CO)S(=O)(=O)c2ccc(C3=CCCC3)cc2O[C@@H]1CN(C)Cc1ccccn1	-2	1	-1	22	-1	-15[16.7 µM]
C[C@@H]1CN([C@H](C)CO)C(=O)c2cc(C3=CCCC3)cnc2O[C@H]1CN(C)C(=O)C1CCOCC1	38*	2	-3	19	0	-7[16.7 µM]
CN(C)CC(=O)Nc1ccc2c(c1)[C@H]1C[C@H](CC(=O)NC3CCCCC3)O[C@@H](CO)[C@H]1O2	86*	-1	-3	5	0	0[16.7 µM]
COc1ccc(-c2cnc3c(c2)C(=O)N([C@H](C)CO)C[C@H](C)[C@@H](CN(C)C)O3)cc1	-9	-5	1	7	0	36[16.7 µM]
CCCCN(CC)CCNC(=O)c1cc2c(=O)[nH]c3ccccc3c2n1C	-3	-1	-5	30	·	·
CO[C@@H]1CN(C)C(=O)c2ccc(NC(=O)c3ccccc3)cc2OC[C@H](C)N(C(=O)C2CC2)C[C@H]1C	·	·	-4	4	-1	16[16.7 µM]
